Test results as given in ChEMBL document CHEMBL1140845, “Synthesis of deoxygenated alpha(1-->5)-linked arabinofuranose disaccharides as substrates and inhibitors of arabinosyltransferases of Mycobacterium tuberculosis” (Bioorg Med Chem, 2009).
Active and inactive are the calls of the source. The calls are words filed in the database; no cut-off is given here.

Columns and labels:
[1] = tested on: Mycobacterium tuberculosis; experiment: Activity of arabinosyltransferase in Mycobacterium tuberculosis membrane assessed as [14C]Araf incorporation by TLC autoradiography
[2] = Inhibition of arabinosyltransferase in Mycobacterium tuberculosis membrane assessed as blockade of [14C]Araf incorporation to {Ara-f(1>5)Araf-O_C8H17] acceptor molecule by TLC autoradiography
How it was run: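 Competition format of the membrane AraTs assay: MOPS pH 8.0, MgCl2, ATP, β-mercaptoethanol, DP-[14C]Araf donor, 37°C for 1 h. Native acceptor Araf(1→5)Araf-O-C8H17 is held at 0.4 mM. Competitors are added at 0.5, 0.75, 1.0, 2.0, 4.0 and 6.0 mM. Product formation is judged by TLC (CHCl3:MeOH:NH4OH:H2O) with autoradiography at −70 °C for 3 days. IC50 is derived from the extent of product formation.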

Mycobacterium avium = experiment: Antimycobacterial activity against Mycobacterium avium NJ 211 at 12.8 to 128 ug/mL; format: functional, organism-based

SMILES | Km [1] [µM] | IC50 [2] [µM] | Activity (Mycobacterium avium)
CCCCCCCCO[C@H]1O[C@H](CO[C@H]2O[C@H](CO)[C@@H](O)[C@@H]2O)[C@@H](O)[C@@H]1F | 560 | 3580 | Active
CCCCCCCCO[C@@H]1C[C@H](O)[C@@H](CO[C@H]2O[C@H](CO)[C@@H](O)[C@@H]2O)O1 | 150 | 2450 | Active
CCCCCCCCO[C@H]1O[C@H](CO[C@H]2O[C@H](CO)[C@@H](O)[C@@H]2O)C[C@@H]1O | 110 | 2150 | Active
